Measurements taken from ChEMBL document CHEMBL3739303, “Targeting the Src Homology 2 (SH2) Domain of Signal Transducer and Activator of Transcription 6 (STAT6) with Cell-Permeable, Phosphatase-Stable Phosphopeptide Mimics Potently Inhibits Tyr641 Phosphorylation and Transcriptional Activity” (J Med Chem, 2015).
The source made the active and inactive calls. The calls are words filed in the database; no cut-off is given here.

Experiments:
Format in all cases: cell-based
[1] = molecular target: T1, Signal transducer and activator of transcription 6 (Homo sapiens) (UniProt P42226); assay: Inhibition of IL4-induced STAT6 phosphorylation in human MDA-MB-468 cells at 0.1 to 5 uM incubated for 2 hrs followed by stimulation with IL4 for 1 hr by Western blot assay
T1 sequence (whole entry): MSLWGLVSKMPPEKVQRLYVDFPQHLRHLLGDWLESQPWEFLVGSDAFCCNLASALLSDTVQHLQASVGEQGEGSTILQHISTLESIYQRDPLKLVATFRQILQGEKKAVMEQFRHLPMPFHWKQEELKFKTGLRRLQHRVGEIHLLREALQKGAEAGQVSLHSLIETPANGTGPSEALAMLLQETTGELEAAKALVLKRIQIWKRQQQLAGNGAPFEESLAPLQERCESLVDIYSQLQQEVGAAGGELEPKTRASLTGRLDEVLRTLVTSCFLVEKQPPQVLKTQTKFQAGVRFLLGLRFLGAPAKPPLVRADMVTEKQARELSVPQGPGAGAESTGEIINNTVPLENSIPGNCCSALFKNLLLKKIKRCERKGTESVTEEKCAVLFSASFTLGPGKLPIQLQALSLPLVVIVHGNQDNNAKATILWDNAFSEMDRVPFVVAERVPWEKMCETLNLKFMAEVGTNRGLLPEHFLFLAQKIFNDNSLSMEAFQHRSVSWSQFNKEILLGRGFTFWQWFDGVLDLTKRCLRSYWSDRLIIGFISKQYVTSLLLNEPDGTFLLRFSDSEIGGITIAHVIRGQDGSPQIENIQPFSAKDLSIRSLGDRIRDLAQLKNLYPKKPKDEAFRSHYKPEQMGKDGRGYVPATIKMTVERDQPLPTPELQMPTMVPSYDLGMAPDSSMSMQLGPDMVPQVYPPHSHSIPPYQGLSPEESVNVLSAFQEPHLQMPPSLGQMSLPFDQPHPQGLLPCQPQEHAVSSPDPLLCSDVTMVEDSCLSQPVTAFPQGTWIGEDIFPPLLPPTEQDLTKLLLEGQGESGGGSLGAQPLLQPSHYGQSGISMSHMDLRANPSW
Procedure, shortened: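 MDA-MB-468 breast cancer cells serum-starved, treated with prodrugs, then IL-4 stimulated; pSTAT6 read by Western blot.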

[2] = molecular target: T2, Signal transducer and activator of transcription 1 (Mus musculus) (UniProt P42225); assay: Inhibition of IL6-induced STAT1 phosphorylation at Y701 in CD4+ T lymphocytes isolated from C57BL/6J mouse preincubated for 2 hrs followed by activation with plate-bound anti-CD3/anti-CD28 and IL6 for 15 mins by Western blot analysis
T2 sequence (whole entry): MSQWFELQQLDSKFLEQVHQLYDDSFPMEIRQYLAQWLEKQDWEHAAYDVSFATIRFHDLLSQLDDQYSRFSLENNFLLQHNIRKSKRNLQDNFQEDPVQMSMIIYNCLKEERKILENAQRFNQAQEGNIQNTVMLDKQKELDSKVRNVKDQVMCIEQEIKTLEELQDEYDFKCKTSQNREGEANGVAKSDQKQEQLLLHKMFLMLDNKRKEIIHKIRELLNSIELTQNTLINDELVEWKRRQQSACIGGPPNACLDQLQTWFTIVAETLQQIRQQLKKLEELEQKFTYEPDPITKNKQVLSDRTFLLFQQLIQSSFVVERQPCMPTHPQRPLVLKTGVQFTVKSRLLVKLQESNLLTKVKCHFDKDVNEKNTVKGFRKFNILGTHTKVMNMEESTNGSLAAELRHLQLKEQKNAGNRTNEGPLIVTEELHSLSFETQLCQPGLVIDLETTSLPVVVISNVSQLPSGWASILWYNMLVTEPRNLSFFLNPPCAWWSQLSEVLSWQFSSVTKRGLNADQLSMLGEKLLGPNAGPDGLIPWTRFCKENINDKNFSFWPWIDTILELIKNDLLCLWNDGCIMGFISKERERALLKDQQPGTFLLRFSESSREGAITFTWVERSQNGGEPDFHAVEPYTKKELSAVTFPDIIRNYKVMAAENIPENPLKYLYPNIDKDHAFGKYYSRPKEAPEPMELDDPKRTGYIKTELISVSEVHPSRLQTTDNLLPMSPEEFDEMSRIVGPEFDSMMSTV
Procedure, shortened: (§1)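 CD4+ T cells from C57BL/6J mice, sorted by AutoMACS; activated 15 min with plate-bound anti-CD3 and/or anti-CD28 with IL-2, IL-6 or IL-4; lysed with protease inhibitors plus 10 mM NaF and 1 mM Na3VO4; Bradford-normalised immunoblots for pSTAT1 (Tyr701), pSTAT5 (Tyr694), pSTAT6 (Tyr641) and total STATs.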

[3] = molecular target: T3, Signal transducer and transcription activator 6 (Mus musculus) (UniProt P52633); assay: Inhibition of IL4-induced STAT6 phosphorylation at Y641 in CD4+ T lymphocytes isolated from C57BL/6J mouse preincubated for 2 hrs followed by activation with plate-bound anti-CD3/anti-CD28 and IL4 for 15 mins by Western blot analysis; procedure, shortened: as §1
T3 sequence (whole entry): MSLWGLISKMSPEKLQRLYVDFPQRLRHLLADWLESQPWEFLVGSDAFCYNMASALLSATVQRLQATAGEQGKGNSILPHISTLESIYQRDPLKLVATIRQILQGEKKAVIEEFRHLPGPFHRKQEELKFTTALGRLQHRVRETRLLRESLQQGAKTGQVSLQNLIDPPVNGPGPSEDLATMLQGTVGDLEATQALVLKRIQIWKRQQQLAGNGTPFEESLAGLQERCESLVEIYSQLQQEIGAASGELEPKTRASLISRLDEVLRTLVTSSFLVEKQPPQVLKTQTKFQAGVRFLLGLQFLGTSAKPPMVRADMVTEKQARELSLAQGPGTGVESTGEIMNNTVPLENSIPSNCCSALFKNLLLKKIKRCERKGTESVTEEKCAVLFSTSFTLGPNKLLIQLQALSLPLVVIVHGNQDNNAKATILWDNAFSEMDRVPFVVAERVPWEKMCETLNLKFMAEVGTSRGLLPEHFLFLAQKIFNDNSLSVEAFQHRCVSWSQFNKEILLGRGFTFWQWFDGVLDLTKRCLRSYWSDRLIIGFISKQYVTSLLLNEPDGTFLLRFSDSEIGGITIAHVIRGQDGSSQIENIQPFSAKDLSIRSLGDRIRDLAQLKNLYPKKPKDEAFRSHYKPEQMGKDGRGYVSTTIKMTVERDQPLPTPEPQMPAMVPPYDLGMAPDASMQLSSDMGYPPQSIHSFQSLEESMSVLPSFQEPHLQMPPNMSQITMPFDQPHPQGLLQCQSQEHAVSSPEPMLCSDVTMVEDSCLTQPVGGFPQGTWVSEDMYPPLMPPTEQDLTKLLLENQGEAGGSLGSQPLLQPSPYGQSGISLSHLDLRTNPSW

Structure (SMILES): C/C(=C\C(=O)N[C@H](C(=O)N1CCC[C@H]1C(=O)N(C)c1ccccc1)C(C)(C)C)c1ccc(C(F)(F)P(=O)(OCOC(=O)C(C)(C)C)OCOC(=O)C(C)(C)C)cc1
- inhibition [1]: Active
- inhibition [2]: inactive
- inhibition [3]: Active
